In ChEMBL document CHEMBL1124645, “Minimum-structure enkephalin analogues incorporating L-tyrosine, D(or L)-phenylalanine, and a diamine spacer” (J Med Chem, 1989):

How the values were obtained:
Cavia porcellus [1] = species on record: Cavia porcellus; assay: Ability to display a naloxone-reversible inhibition of electrically induced contractions in GPI by Morphine at 0.1 uM; type: functional
Outline: (§1)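 Hartley male guinea pigs (400–450 g); 3–4-cm segments of terminal ileum in a 3.5-mL Krebs bath at 37 ± 0.5 °C, gassed with 95% O2-5% CO2. […] Each was tested at least twice per preparation. Results are the average of at least three ilea from different animals.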

Cavia porcellus [2] = species on record: Cavia porcellus; assay: Ability to display a naloxone-reversible inhibition of electrically induced contractions in GPI in the presence of 1.0 uM bestatin at concentration 10 e-6 M; type: functional
Cavia porcellus [3] = species on record: Cavia porcellus; assay: Inhibitory activity in guinea pig ileum tissue in the absence and presence of 10 nM naloxone; type: functional
Cavia porcellus [4] = species on record: Cavia porcellus; assay: Percentage inhibition of compound against morphine at 10 e-7 M in guinea pig ileum tissue; type: functional; outline: as §1
Cavia porcellus [5] = species on record: Cavia porcellus; assay: Ability to display a naloxone-reversible inhibition of electrically induced contractions in GPI in the presence of 1 uM bestatin at concentration 2 uM
Cavia porcellus [6] = species on record: Cavia porcellus; assay: Ability to display a naloxone-reversible inhibition of electrically induced contractions in GPI by Morphine at 0.5 uM; type: functional

Row | SMILES | Relative potency (Cavia porcellus [1]) | Inhibition (Cavia porcellus [2]) | Ke (Cavia porcellus [3]) | inhibition at 0.1 µM (Cavia porcellus [4]) | Inhibition (Cavia porcellus [1]) | Inhibition (Cavia porcellus [5]) | Inhibition (Cavia porcellus [6])
1 | CC(=O)N[C@H](Cc1ccccc1)C(=O)NCC(C)(C)NC(=O)C(N)Cc1ccc(O)cc1 (some centres not stated) | 21.2 | 91.5% | 4.2 nM | 43.5% |  |  | 
2 | CC(=O)N[C@H](Cc1ccccc1)C(=O)NCCC(C)(C)NC(=O)C(N)Cc1ccc(O)cc1 (some centres not stated) | 0.22 | 53% | 3.3 nM |  | 40% |  | 
3 | CC(=O)NC(Cc1ccccc1)C(=O)NCCC(C)(C)NC(=O)C(N)Cc1ccc(O)cc1 (stereo in doubt) | 0.052 | 50.5% | 2.1 nM |  | 47% |  | 
4 | CC(=O)NC(Cc1ccccc1)C(=O)NC(C)(C)CNC(=O)C(N)Cc1ccc(O)cc1 (stereo in doubt) |  | 16.3% |  | 47% |  |  | 
5 | CC(=O)NC(Cc1ccccc1)C(=O)NCCCNC(=O)C(N)Cc1ccc(O)cc1 (stereo in doubt) |  | 5% |  |  |  | 8% | 
6 | N[C@@H](Cc1ccccc1)C(=O)NCCNC(=O)[C@@H](N)Cc1ccc(O)cc1 |  | 12% |  |  |  |  | 49.5%
7 | N[C@H](Cc1ccccc1)C(=O)NCCNC(=O)[C@@H](N)Cc1ccc(O)cc1 |  | 8% |  | 49.5% |  |  | 
8 | CC(=O)NC(Cc1ccccc1)C(=O)NCCNC(=O)C(N)Cc1ccc(O)cc1 (stereo in doubt) |  | 10% |  | 49.5% |  |  | 
9 | CC(=O)N[C@H](Cc1ccccc1)C(=O)NCCCNC(=O)C(N)Cc1ccc(O)cc1 (some centres not stated) | 0.0077 | 29.5% | 4.4 nM |  | 47% |  | 
10 | CC(=O)NC(Cc1ccccc1)C(=O)NCC(C)(C)NC(=O)C(N)Cc1ccc(O)cc1 (stereo in doubt) | 10 | 79.3% | 1.4 nM | 47% |  |  | 
11 | CC(=O)N[C@H](Cc1ccccc1)C(=O)NC(C)(C)CNC(=O)C(N)Cc1ccc(O)cc1 (some centres not stated) | 0.27 | 42.5% |  | 40% |  |  | 
12 | CC(=O)N[C@H](Cc1ccccc1)C(=O)NCCNC(=O)C(N)Cc1ccc(O)cc1 (some centres not stated) | 1.6 | 89.5% | 4 nM | 40% |  |  | 
